“Also recorded” adds a separate entry of the source.
Columns and labels:
ULK3 = assay: Immunoblot in U266 MM cells; format: cell-based, Human; details: 6 h
Summary of the method: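 Lysates quantified by BCA; 30 μg protein run on 10–15% SDS-PAGE (100 V, 2 h) and transferred to PVDF. Membranes blocked 1 h in TBST with 5% milk/5% BSA, probed overnight at 4 °C with primary (1:1000), then HRP secondary (1:1000). ECL detection; densitometry values annotated on the blot.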

[1] = system: MM cells (5TGM1, 8226, and U266); assay: MTS assay on MM cells; format: cell-based
Summary of the method: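 MM lines grown at 37 °C in RPMI 1640 with 10% heat-inactivated FBS plus pen/strep and plated at 2 × 10^5 cells/mL (96-well) or 3 × 10^5 cells/mL (384-well). Exposed to test compound or vehicle (HPβCD or DMSO) for 48 h. MTS absorbance read at 490 nm after 2 h at 37 °C; mean of technical replicates; three independent experiments.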

U266 MM cells = assay: Cyto-ID autophagy assay; format: cell-based, Human; details: U266, 1 μM
Summary of the method: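 U266 cells exposed to 1 μM test compound or vehicle for 6 h at 37 °C, washed, then stained 30 min in the dark with Cyto-ID Green plus DAPI (100 ng/ml) in 1% FBS assay buffer. Flow cytometry gave MFI and % Cyto-ID+ in live singlet cells. Confocal imaging (Hoechst/Cyto-ID) gave mean cytoplasmic intensity per group, compared by Kruskal–Wallis.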

Cc1[nH]c(/C=C2\C(=O)Nc3ccccc32)c(C)c1CCC(=O)O [SU6668]
ULK3 protein levels (ULK3): does not impact

N#CC[C@H](C1CCCC1)n1cc(-c2ncnc3[nH]ccc23)cn1 [ruxolitinib]
cell survival in vitro [1]: had no effect; also recorded: not affected

Cc1sc2c(c1C)C(c1ccc(Cl)cc1)=N[C@@H](CC(=O)OC(C)(C)C)c1nnc(C)n1-2 [JQ1]
autophagy (Cyto-ID) (U266 MM cells): had no effect; also recorded: did not impact autophagy

— paper PMC13601514 (Nature Communications, 2026)
